Five compounds from ChEMBL document CHEMBL4152308, “Synthesis and biological evaluation of novel 2-oxo-1,2-dihydroquinoline-4-carboxamide derivatives for the treatment of esophageal squamous cell carcinoma” (Eur J Med Chem, 2018) can be followed below.

Test [1] deals with KYSE-410. Kind of test: Induction of autophagy in human KYSE410 cells assessed as increase in LC3B level at 10 to 50 uM after 24 hrs by Western blot analysis. The class given is functional, cell-based. The method, boiled down: (§1)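 Cells treated 24 h at indicated concentrations, with bafilomycin for induced-LC3B readouts. Lysis in RIPA with protease inhibitors, BCA protein assay, samples heated 5 min at 100 °C. Equal protein run on 15% SDS-PAGE, transferred to PVDF. Anti-LC3B primary overnight at 4 °C, GAPDH as loading control, anti-rabbit secondary, TBST washes.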
(In general: In western blotting, separated proteins are transferred to a membrane and probed.)

Test [2] deals with KYSE-70 cell line. The experiment in a line: Antiproliferative activity against human KYSE-70 cells after 72 hrs by MTT assay. The class given is functional, cell-based. The settings on record: KYSE-70, 72 h. The method, boiled down:
(§2)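 Cells grown as monolayers at 37 °C, 5% CO2, mycoplasma-checked, in exponential phase. Cells seeded in 96-well plates, 24 h attachment, then compound added for 72 h. MTT 0.3 mg/mL for 3 h at 37 °C, DMSO solubilization, absorbance at 570 nm. Inhibition = (1 − A/C) × 100%. IC50 from log(concentration) vs % inhibition plot; triplicate wells, SD from ≥3 independent experiments.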
(Formazan colour is commonly taken as a measure of viable cells.)

Test [3] relates to KYSE-410. Kind of test: Antiproliferative activity against human KYSE410 cells after 72 hrs by MTT assay. Format: functional, cell-based. To be noted: KYSE-410, 72 h. The method, boiled down: as §2
Test [4] relates to SK-OV-3. The experiment in a line: Antiproliferative activity against human SKOV3 cells after 72 hrs by MTT assay. Format: functional, cell-based. The settings on record: SK-OV-3, 72 h. An outline of the steps: as §2
Test [5] has as its system KYSE-410. The experiment in a line: Cell cycle arrest in human KYSE410 cells assessed as accumulation at G1 phase at 1 uM after 24 to 48 hrs by propidium iodide staining based flow cytometry (reference value: 65.4%). Format: functional.
The subject of test [6] is OVCAR-8. The experiment in a line: Antiproliferative activity against human OVCAR8 cells after 72 hrs by MTT assay. Format: functional, cell-based. To be noted: OVCAR-8, 72 h. The method, boiled down: as §2
Test [7] concerns KYSE-410. The experiment in a line: Cell cycle arrest in human KYSE410 cells assessed as accumulation at S phase at 1 uM after 24 to 48 hrs by propidium iodide staining based flow cytometry (reference value: 22.3%). The class given is functional. On the technique in general: A flow cytometer gives signals particle by particle.
The test system of test [8] is KYSE-410. The experiment in a line: Cell cycle arrest in human KYSE410 cells assessed as accumulation at G1 phase at 5 uM after 24 to 48 hrs by propidium iodide staining based flow cytometry (reference value: 65.4%). The class given is functional.
Test [9] concerns KYSE-410. The experiment in a line: Inhibition of autophagy in human KYSE410 cells assessed as decrease in bafilomycin-induced LC3B level at 1 to 10 uM after 24 hrs by Western blot analysis. Format: functional, cell-based. An outline of the steps:
as §1

In test [10] the test system is KYSE-410. The experiment in a line: Cell cycle arrest in human KYSE410 cells assessed as accumulation at G2 phase at 1 uM after 24 to 48 hrs by propidium iodide staining based flow cytometry (reference value: 12.2%). The class given is functional.
Test [11] has as its system KYSE-410. Kind of test: Cell cycle arrest in human KYSE410 cells assessed as accumulation at G2 phase at 5 uM after 24 to 48 hrs by propidium iodide staining based flow cytometry (reference value: 12.2%). Format: functional.
Test [12] concerns MIA PaCa-2. Kind of test: Antiproliferative activity against human MIAPaCa2 cells after 72 hrs by MTT assay. Format: functional, cell-based. To be noted: MIA PaCa-2, 72 h. The method, boiled down:
as §2

Test [13] deals with MIA PaCa-2. The experiment in a line: Inhibition of autophagy in human MIAPaCa2 cells assessed as decrease in bafilomycin-induced LC3B level at 1 to 10 uM after 24 hrs by Western blot analysis. Format: functional, cell-based. The method, boiled down:
as §1

Test [14] concerns KYSE-410. Kind of test: Cell cycle arrest in human KYSE410 cells assessed as accumulation at S phase at 5 uM after 24 to 48 hrs by propidium iodide staining based flow cytometry (reference value: 22.3%). The class given is functional.
The test system of test [15] is KYSE-410. The experiment in a line: Inhibition of autophagy in human KYSE410 cells assessed as decrease in bafilomycin-induced LC3B level at 10 uM treated at 1 hr post proteasome inhibitor MG132 treatment measured after 24 hrs by Western blot analysis. The class given is functional, cell-based. An outline of the steps:
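KYSE410 cells pretreated 1 h with 10 µM MG132 (proteasome inhibitor), then compound at 10 µM for 24 h. Lysis in RIPA with protease inhibitors, BCA quantification, equal protein on 15% SDS-PAGE, PVDF transfer. Anti-LC3B overnight at 4 °C, anti-rabbit secondary, GAPDH as loading reference.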

Test [16] concerns KYSE-70 cell line. The experiment in a line: Inhibition of colony formation in human KYSE-70 cells at >3 uM after 7 days by crystal violet staining based assay. Format: functional, cell-based. The method, boiled down:
(§3)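 Seeding at 250 cells/well in 96-well plates, attached 24 h, then serial compound dilutions added at 37 °C. Culture continued 7 days until colonies formed. Colonies washed, stained with 2% crystal violet for 1 h, then rinsed thoroughly with water.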

The subject of test [17] is KYSE-410. Kind of test: Inhibition of colony formation in human KYSE410 cells at >3 uM after 7 days by crystal violet staining based assay. The class given is functional, cell-based. An outline of the steps: as §3
The test system of test [18] is KYSE-410. The experiment in a line: Inhibition of autophagy in human KYSE410 cells assessed as decrease in bafilomycin-induced LC3B level after 24 hrs by Western blot analysis. The class given is functional, cell-based. An outline of the steps: as §1
The test system of test [19] is KYSE-410. Kind of test: Inhibition of colony formation in human KYSE410 cells at 0.4 to 30 uM after 7 days by crystal violet staining based assay. Format: functional, cell-based. An outline of the steps: as §3
In test [20] the test system is KYSE-70 cell line. Kind of test: Inhibition of colony formation in human KYSE-70 cells at 0.4 to 30 uM after 7 days by crystal violet staining based assay. The class given is functional, cell-based. The method, boiled down:
as §3

SMILES strings stand for the structures. The source made the active and inactive calls. The calls are words filed in the database; no cut-off is given here.

A word on the IC50: it is the midpoint of a concentration-inhibition curve. A lower IC50 goes with inhibition by little substance.

Regarding `CCN(CC)CCCC(C)Nc1ccc2c(C(=O)Nc3cccc(F)c3)cc(=O)[nH]c2c1` (stereo not given), the outcome in test [1] was Active. Moreover, the IC50 in [2] and in test [3] was over 20 µM throughout.
For the compound `O=C(Nc1cccc(F)c1)c1cc(=O)[nH]c2cc(Br)ccc12`, the IC50 worked out at 10.6 µM in test [4]; 8.9 µM in test [2]; 5.8 µM in [6]; 7.3 µM in [3]; 7.5 µM in test [12]. The Activity worked out at 61.9% in test [5]; 25.1% in test [7]; 53.6% in [8]; 13% in test [10]; 22.4% in test [11]; 24% in test [14]. Further, the inhibition result in test [9] and in test [13] was “Active” throughout.
As to `O=C(Nc1cc(F)cc(F)c1)c1cc(=O)[nH]c2cc(Br)ccc12`, the inhibition result in [15] is “inactive”. The IC50 is 10.8 µM in test [4]; 10.7 µM in [2]; 12.1 µM in test [6]; 11.2 µM in [3]; 7.8 µM in [12]. Also, the Activity in [5] is on record as 64.2%; in test [7], 21.2%; in [8], 57.2%; in test [10] it was 14.6%; in test [11], 19.8%; in test [14], 23%. The inhibition result in test [16], in test [17], in test [9] and in test [13] was “Active” throughout. In addition, in test [18], the inhibition entry was “Dose-dependent effect”.
As to `CC(C)(C)c1ccc(NC(=O)c2cc(=O)[nH]c3cc(Br)ccc23)cc1`, the IC50 in test [2] and in [3] was over 20 µM in each case. The inhibition result in test [19] and in [20] was “inactive” throughout.
With `CCN(CC)CCCC(C)Nc1ccc(NC(=O)c2cc(=O)[nH]c3cc(F)ccc23)cc1F` (stereo not given), the result in [1] was Active. Further, the IC50 in [2] and in test [3] was over 20 µM in each case.
